{"source": "paper PMC10084868", "about": "(International Journal of Nanomedicine, 2023)", "key": {"[1]": {"tested_on": "zebrafish haematopoiesis", "experiment": "Haemoglobin", "format": "in vivo", "settings": "zebrafish embryos; F1 starting from 0.4 µg/mL; haemoglobin staining and video", "procedure,_shortened": "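Shield-stage embryos were exposed to the formulation at 0.4 µg/mL and raised to the 20-somite stage, then given 0.003% (final) phenylthiourea to block pigmentation. They were then rinsed and fixed in 4% paraformaldehyde.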"}, "[2]": {"settings": "humans; cited from earlier work"}, "[3]": {"settings": "powdered drugs, reported previously; cited from earlier work"}}}
{"smiles": "COc1cc(/C=C/C(=O)CC(=O)/C=C/c2ccc(O)c(OC)c2)ccc1O", "note": "[CUR, Curcumin]", "values": [{"measurement": "effect on blood circulation / haematopoiesis", "setting": "[1]", "value": "did not affect haematopoiesis"}, {"measurement": "increase of bioavailability of CUR with concomitant PP vs CUR alone", "setting": "[2]", "value": 2000, "unit": "%"}, {"measurement": "dissolution rate (release) of powdered drug", "setting": "[3]", "value": "less than 20%"}]}
{"smiles": "O=C(/C=C/C=C/c1ccc2c(c1)OCO2)N1CCCCC1", "note": "[PP, Piperine]", "values": [{"measurement": "effect on blood circulation / haematopoiesis", "setting": "[1]", "value": "did not affect haematopoiesis"}, {"measurement": "dissolution rate (release) of powdered drug", "setting": "[3]", "value": "less than 20%"}]}
